SMILES strings stand for the structures. pIC50: −log10 of the molar value.

Data on 17 molecules can be found in ChEMBL document CHEMBL2380273, “Discovery of potent transient receptor potential vanilloid 1 antagonists: design and synthesis of phenoxyacetamide derivatives” (Bioorg Med Chem Lett, 2013).

Test [1] deals with Transient receptor potential cation channel subfamily V member 1 (Homo sapiens, UniProt Q8NER1). Description: Antagonist activity at human TRPV1 transfected in CHOK1 cells assessed as inhibition of capsaicin-induced intracellular calcium level measured for 120 secs by FLIPR analysis. The test is classed as cell-based, CHO-K1. The gist of the method:
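CHO-K1 cells stably expressing hTRPV1, grown to 90% confluency, loaded 90 min at rt with Fluo4-AM (2 μM) in HBSS/20 mM HEPES pH 7.4, then washed three times. Test agent added at various concentrations together with 100 nM capsaicin. Peak fluorescence over 120 s averaged in triplicate. IC50 is the concentration giving 50% inhibition of the capsaicin control response.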
(Calcium assays in cells follow changes in intracellular calcium, usually with a dye or a luminescent sensor.)

Test [2] relates to Rattus norvegicus. Nature of the test: Suppression of capsaicin-induced bladder contraction in iv dosed Sprague-Dawley rat overactive bladder model. Format: functional, organism-based. In a few lines:
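Female Sprague–Dawley rats anesthetized with urethane (1.0 g/kg ip) and bladder catheterized via the urethra, with saline infused at 3.0 mL/h for 5 min for basal pressure. Capsaicin 30 μg/kg iv given every 10 min. After stable contractions, test agent or vehicle (20% cremophor EL) given iv, followed by capsaicin again. Reported as % change in contraction. n=4, mean ± SEM; Bartlett's then Williams' test versus vehicle.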

Test [3] concerns Rattus norvegicus. Nature of the test: Reduction of cyclophosphamide-induced voiding frequency in iv dosed Sprague-Dawley rat cystitis and pollakiuria model measured for 20 mins. Format: functional, organism-based. The gist of the method: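 Female Sprague–Dawley rats given cyclophosphamide 150 mg/kg ip. Bladder catheter implanted 4 h later, with saline infused at 3.6 mL/h for continuous cystometry. Once voiding frequency was stable, dosed iv with test agent or vehicle (20% cremophor EL). Voids counted for 20 min before and after dosing and expressed as % change. n=4, mean ± SEM; Bartlett's then Williams' test versus vehicle.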

Transient receptor potential cation channel subfamily V member 1, sequence (Q8NER1 whole entry): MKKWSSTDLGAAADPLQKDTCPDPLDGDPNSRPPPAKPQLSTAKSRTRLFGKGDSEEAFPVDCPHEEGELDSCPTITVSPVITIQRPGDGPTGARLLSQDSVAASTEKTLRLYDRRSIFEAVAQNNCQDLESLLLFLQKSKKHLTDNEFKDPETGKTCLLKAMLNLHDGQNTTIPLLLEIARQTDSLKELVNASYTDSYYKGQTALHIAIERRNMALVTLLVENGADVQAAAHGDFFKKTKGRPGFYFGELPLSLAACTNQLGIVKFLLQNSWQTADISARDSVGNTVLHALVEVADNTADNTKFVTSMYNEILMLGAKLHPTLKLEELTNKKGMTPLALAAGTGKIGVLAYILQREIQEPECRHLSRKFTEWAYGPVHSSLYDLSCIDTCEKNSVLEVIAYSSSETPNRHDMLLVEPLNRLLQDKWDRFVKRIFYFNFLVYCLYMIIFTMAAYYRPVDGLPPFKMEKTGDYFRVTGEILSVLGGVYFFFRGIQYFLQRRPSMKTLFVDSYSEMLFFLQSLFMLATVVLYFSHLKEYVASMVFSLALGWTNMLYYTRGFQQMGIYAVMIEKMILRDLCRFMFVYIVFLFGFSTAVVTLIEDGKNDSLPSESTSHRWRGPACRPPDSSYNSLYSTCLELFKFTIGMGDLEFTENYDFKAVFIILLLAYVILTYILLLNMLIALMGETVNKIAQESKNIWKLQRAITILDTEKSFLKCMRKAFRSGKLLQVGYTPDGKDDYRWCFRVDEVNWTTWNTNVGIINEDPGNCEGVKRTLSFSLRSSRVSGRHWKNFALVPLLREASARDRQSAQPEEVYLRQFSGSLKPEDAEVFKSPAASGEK

On to `Cc1cc(NC(=O)COc2ccc(C(C)(C)C)cc2)cnc1N(C)CCO`, for which the pIC50 – broadly, the negative decadic logarithm of the IC50, by convention in mol/L – in test [1] is 6.89. Take `CN(CCO)c1ccc(NC(=O)COc2ccc(C(C)(C)C)cc2N2CCCCC2)cn1`: the pIC50 in test [1] is 6.03. On the same count and under the same terms, then `CC(C)c1ccc(OCC(=O)Nc2ccc(N(C)CCO)nc2)cc1`, with 6.96; and `CN(CCO)c1ccc(NC(=O)COc2ccccc2)cn1`, with less than 5.00. Same read-out and setting: then `CN(CCO)c1ncc(NC(=O)COc2ccc(C(C)(C)C)cc2)cc1Cl`, with 7.36; and `O=C(Nc1ccccc1Br)N[C@H]1CCN(c2ccc(C(F)(F)F)cn2)C1`, with 6.92. Same read-out and setting: the same measure for `CN(CCO)c1ccc(NC(=O)COc2ccccc2C(C)(C)C)cn1`: 6.10. For `CN(CCO)c1ccc(NC(=O)COc2ccc(C(C)(C)C)cc2)cn1`, the Activity result with Rattus norvegicus [2] and in the test on Rattus norvegicus [3] was “Dose-dependent effect” each time. For the same molecule, the pIC50 in test [1] is 7.48. As for `CN(CCO)c1ccc(NC(=O)COc2cccc(C(C)(C)C)c2)cn1`, the negative logarithm of the IC50 (pIC50) in test [1] is 5.58. As to `CCN(C)c1ccc(NC(=O)COc2ccc(C(C)(C)C)cc2)cn1`, the negative-log IC50 (pIC50) in test [1] was 6.23. On the same count and under the same terms, then `CN(C)c1ccc(NC(=O)COc2ccc(C(C)(C)C)cc2)cn1`, with 7.23; and `CN(CCO)c1ccc(NC(=O)COc2ccc(C34CC5CC(CC(C5)C3)C4)cc2)cn1`, with less than 5.00; and `CC(C)(C)c1ccc(OCC(=O)Nc2ccc(N3CCC(O)C3)nc2)cc1` (centres undefined), with 6.29. The same measure, in the same setting: the same measure for `CN(CCO)c1ccc(NC(=O)COc2ccc(C(F)(F)F)cc2)cn1`: less than 5.00.

Turning to `CC(C)(C)c1ccc(OCC(=O)Nc2ccc(N3CCCC3)nc2)cc1`, the pIC50 in test [1] was 6.39. On to `CN(CCO)c1ccc(NC(=O)COc2ccc(C(C)(C)C)cc2Br)cn1`, for which the negative-log IC50 (pIC50) in test [1] was 7.07. As to `CN(CCO)c1ccc(NC(=O)COc2ccc(C(C)(C)C)cc2C(C)(C)C)cn1`, in test [1], the negative-log IC50 (pIC50) was 6.97.
